The list is not random: actives were taken first. Their share in the collection is about 2.6%.
MC4R ag barr = agonists of human melanocortin 4 receptor (MC4R) beta-arrestin; P32245; U2OS MC4R beta-arrestin complementation, luminescence; percent of melanotan II response, DMSO zero; activation, % at 8.9 µM; hit rate 0.98% among 360,000; AID 540308;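 active = activation above a per-plate cutoff, the mean activation of sample wells on that plate plus 3 SD, cut at about 8% in these data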
Granule exo inh = lytic granule exocytosis inhibition; hit rate 0.66% among 360,000; inhibition, % at 10 µM; AID 651702; TALL-104 LAMP-1 surface exposure, flow cytometry; cells stimulated with thapsigargin and PMA;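 active = inhibition above about 55%, limit read from the data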
PGE2 EP2 inh = EP2 receptor (human) inhibition. P43116. C6 glioma cells expressing human EP2, cAMP TR-FRET; cells stimulated with saturating PGE2. inhibition, % at 25 µM. hit rate 0.52% among 260,000;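 active = percent inhibition above 40 after rounding to a whole number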;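 note: rat C6 glioma host cells with rolipram phosphodiesterase inhibitor present; the protocol text gives 20 µM as final concentration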
Target sequence (P43116 whole entry, looked up): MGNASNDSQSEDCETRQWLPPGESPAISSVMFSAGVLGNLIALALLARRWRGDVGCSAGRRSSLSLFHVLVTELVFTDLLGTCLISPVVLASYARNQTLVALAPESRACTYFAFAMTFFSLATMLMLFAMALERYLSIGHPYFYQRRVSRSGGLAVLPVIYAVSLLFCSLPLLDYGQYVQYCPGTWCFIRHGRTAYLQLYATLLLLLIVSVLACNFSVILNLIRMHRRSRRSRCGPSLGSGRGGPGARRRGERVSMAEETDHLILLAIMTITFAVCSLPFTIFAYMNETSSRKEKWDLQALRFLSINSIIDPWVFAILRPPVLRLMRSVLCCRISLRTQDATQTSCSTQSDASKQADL
EP2 modulator = modulators of human EP2 prostaglandin E2 receptor; P43116; EP2-expressing cells, cAMP HTRF FRET, PGE2 co-stimulation; induction, % at 25 µM; hit rate 0.83% among 260,000; AID 940;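 active = compounds whose cAMP rise, as percent of the full-agonist control response, exceeds 60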;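 note: rat C6 glioma line stably carrying human EP2 under a CMV promoter; the protocol text gives 20 µM as final concentration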
T cell HTS = T cell immune modulators affecting CD8 T cell-vesicle binding | response (vesicle binding), % at 7 µM | 2C CD8+ T cell-vesicle binding, flow cytometry; active compounds read low | AID 2052 | hit rate 0.068% among 330,000;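 active = response, share of CD8 T cells binding vesicles, and their 90th percentile fluorescence all below set limits, cut at about 80% in these data, passing the limit was not always enough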;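 note: values below 100% mean blocked vesicle binding to the CD8+ T cells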
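material = purified 2C TCR transgenic mouse naive CD8+ T cells | controls = Unloaded micro-vesicles (low), QL9 vesicles with 0.7% DMSO (high) | detection = cytometric PE anti-B7-1 and Alexa647 anti-CD8 signals after 1% paraformaldehyde fixation | incubation = binding step 1.5 h, 37 °C, antibody labelling 20 min, ice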
MC4R antagonist = antagonists of human melanocortin 4 receptor (MC4R); P32245; MC4R-expressing cells, MTII-stimulated cAMP, LANCE TR-FRET; hit rate 0.48% among 360,000; inhibition, % at 6.5 µM; AID 540295;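 active = inhibition above its plate's cutoff, the mean of tested wells on that plate plus 3 SD, cut at about 29% in these data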
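Material: human MC4R-expressing U2OS cells. Probe or stimulus: Melanotan II challenge. Dosing: 6.5 µM single dose. Times: 30-min compound, 1-h challenge, 1-h detection, room temperature. Technique: TR-FRET with Eu-cAMP and labeled anti-cAMP, 671 nm. Replication: singlicate.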
MC4R barr conf = human MC4R beta-arrestin agonism confirmation | activation, % at 8.9 µM | AID 602192 | hit rate 31% among 2,400 | shares compounds with MC4R ag barr | U2OS MC4R beta-arrestin recruitment, luminescence; scaled DMSO 0%, Melanotan II 100%;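 active = mean activation across replicates above the hit cutoff set in the earlier primary screen, cut at about 8% in these data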
MOR DOR agonist = counter-screen for MC4R agonists: agonists of mu-delta opioid heterodimer | AID 602194 | activation, % at 9.2 µM | hit rate 5.8% among 2,400 | shares compounds with MC4R ag barr | U2OS PathHunter beta-arrestin, beta-gal luminescence; percent of deltorphin B response, DMSO zero;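 active = mean activation across replicates exceeds the hit threshold derived in the earlier primary screen, cut at about 18% in these data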
Numbers stand for hits; – = inactive; · = no result given.

SMILES	MC4R ag barr	Granule exo inh	PGE2 EP2 inh	EP2 modulator	T cell HTS	MC4R antagonist	MC4R barr conf	MOR DOR agonist
CCc1cccc(C)c1NC(=O)Cn1nc(C)n2cccc2c1=O	–	–	·	·	–	–	·	·
CCCCCc1c2c(cc(O)c1C(=O)O)OC(=O)c1c(cc(OC)cc1C(=O)CCCC)O2	11.4	–	–	–	–	–	–	–
CC(C)CCCCCCCCCCCCC(=O)NCC(=O)NC1C(C)OC(Nc2ncnc3nc[nH]c23)C(O)C1O (stereo not drawn)	16.4	–	·	·	·	–	10.9	27.7
O=C(N/N=C/c1cccc(O)c1)c1ccc(COc2ccccc2Br)cc1	12.5	–	–	–	–	–	–	–
COCCCN1C(=O)C(O)=C(C(C)=O)C1c1ccc(OC)cc1 (stereo not drawn)	·	·	–	–	·	·	·	·
COc1ccc(C(=O)CSc2nnc(CNc3ccc(C)cc3C)o2)cc1	11.4	–	–	–	–	–	11.1	–
CCOc1ccc(OCCSc2nc3ccccc3c(=O)[nH]2)cc1	9.6	–	–	–	·	–	–	–
CN(C)c1ccc(C=c2c3ccccc3n3c2cc(-c2ccc(Cl)cc2)[n+]3C)cc1	–	–	·	·	·	–	·	·
O=C(O)c1ccc(OCC(O)Cn2c3ccccc3c3ccccc32)cc1 (stereo not drawn)	–	–	–	–	–	–	·	·
O=C(COC(=O)c1cccnc1Nc1ccccc1F)NCc1ccc2c(c1)OCO2	10.5	–	–	–	–	–	–	–
COc1cccc(NC(=O)C2CC(=O)N(C)C(=Nc3cccc(F)c3)S2)c1 (stereo not drawn)	–	–	–	–	–	–	·	·
COc1ccc(NC(=O)COC(=O)c2c(NC(C)=O)sc(C)c2C)cc1	31	–	·	·	·	–	18	–
CCn1c(SCC(=O)Nc2ccc3c(c2)oc2ccccc23)nnc1-c1ccc(N)cc1	15	–	–	–	–	–	16	19
COc1ccccc1Nc1nc2ccccc2n1C	–	–	–	–	–	–	·	·
COC(=O)c1sc(NC(=O)c2cccc([N+](=O)[O-])c2)c(C(N)=O)c1C	–	–	–	–	–	–	·	·
COC(=O)c1ccccc1NC(=O)C1COc2ccccc2O1 (stereo not drawn)	–	–	–	–	–	–	·	·
CCCn1c(=O)c(C(=O)NCc2ccncc2)c(O)c2ccccc21	–	–	–	–	–	–	·	·
COc1ccc(O)c(-c2nc(N)nc(N)n2)c1	–	–	·	·	–	–	·	·
Cc1cc([N+](=O)[O-])nn1CC(=O)N1CCOCC1	–	–	–	–	–	–	·	·
CC1CCc2c(sc3ncn4c(SCC(=O)NCc5ccco5)nnc4c23)C1 (stereo not drawn)	10.0	–	–	–	–	–	9.9	–
CC(C)c1ccc(/C=N/n2nnnc2Nc2ccccc2)cc1	11	–	–	–	–	–	15	–
O=C(NCc1ccco1)C1CCCN1S(=O)(=O)c1ccc(Cl)cc1 (stereo not drawn)	·	·	–	–	·	·	·	·
CC(C)CCNC(=O)c1c[nH]c2ccc(S(=O)(=O)N3CCOCC3)cc2c1=O	–	–	·	·	–	–	·	·
CCOC(=O)Nc1sc(C)c(C)c1C(=O)OCC	10	–	–	–	–	–	–	–
NS(=O)(=O)c1ccc(CNC(=O)c2cc(-c3cccs3)nc3ccccc23)cc1	–	–	–	–	–	–	·	·
SMILES	MC4R ag barr	Granule exo inh	PGE2 EP2 inh	EP2 modulator	T cell HTS	MC4R antagonist	MC4R barr conf	MOR DOR agonist
CCC(=O)N1CCN(c2cc(N3CCN(C)CC3)c(F)cc2[N+](=O)[O-])CC1	–	–	–	–	–	–	·	·
COC(=O)CN1C(=O)COc2ccc(S(=O)(=O)N3CCCC3)cc21	–	–	·	·	–	–	·	·
CC(C)=CCC/C(C)=C/C=N/NC(=O)c1ccc([N+](=O)[O-])cc1	15	–	–	–	–	–	–	–
Cc1ccc(CNC(=O)c2ccc(COc3ccccc3)cc2)cc1	13	–	–	–	–	–	–	–
Cc1cc2nc3c(=O)n(C4CCCCC4)c(=O)[nH]c3nc2cc1N	–	–	–	–	·	–	·	·
O=C(Nc1ccccc1)N1CCCC1c1cccs1 (stereo not drawn)	–	–	–	–	–	–	·	·
